pIC50, pKi: −log10 of the molar value. Calls of active or inactive are those of the source. The calls are words filed in the database; no cut-off is given here.
Key:
Adenosine receptor A1 [1] = biological target: T1, Adenosine receptor A1 (Homo sapiens, UniProt P30542); test: Displacement of [3H]DPCPX from human adenosine A1 receptor expressed in CHO cells; type: cell-based
T1 sequence (P30542 whole entry): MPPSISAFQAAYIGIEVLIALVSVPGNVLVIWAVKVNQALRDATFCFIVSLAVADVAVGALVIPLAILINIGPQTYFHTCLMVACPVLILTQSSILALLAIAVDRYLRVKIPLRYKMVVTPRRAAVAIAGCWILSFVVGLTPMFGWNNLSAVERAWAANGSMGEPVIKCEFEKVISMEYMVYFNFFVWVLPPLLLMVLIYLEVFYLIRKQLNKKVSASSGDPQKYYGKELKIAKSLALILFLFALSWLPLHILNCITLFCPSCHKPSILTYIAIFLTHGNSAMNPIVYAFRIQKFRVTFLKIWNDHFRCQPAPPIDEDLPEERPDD

Adenosine receptor A2a = Adenosine receptor A2a (Homo sapiens, UniProt P29274); test: biochemical; type: cell-based, CHO
Chain of Adenosine receptor A2a (P29274 whole entry): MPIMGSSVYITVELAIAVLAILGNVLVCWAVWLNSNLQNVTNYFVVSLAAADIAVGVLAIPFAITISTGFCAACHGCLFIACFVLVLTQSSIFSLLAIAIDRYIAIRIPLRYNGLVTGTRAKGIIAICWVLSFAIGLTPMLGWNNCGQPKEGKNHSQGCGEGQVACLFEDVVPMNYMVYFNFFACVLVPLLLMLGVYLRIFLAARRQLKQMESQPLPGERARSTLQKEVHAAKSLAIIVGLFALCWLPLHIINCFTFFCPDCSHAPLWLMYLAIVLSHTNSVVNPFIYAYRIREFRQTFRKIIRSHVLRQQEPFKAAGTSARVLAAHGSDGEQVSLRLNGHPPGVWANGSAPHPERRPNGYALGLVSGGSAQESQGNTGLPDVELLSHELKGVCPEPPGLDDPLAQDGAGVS

Adenosine receptor A3 [2] = biological target: T2, Adenosine receptor A3 (Homo sapiens, UniProt P0DMS8); test: biochemical; type: cell-based, CHO
T2 sequence (P0DMS8 whole entry): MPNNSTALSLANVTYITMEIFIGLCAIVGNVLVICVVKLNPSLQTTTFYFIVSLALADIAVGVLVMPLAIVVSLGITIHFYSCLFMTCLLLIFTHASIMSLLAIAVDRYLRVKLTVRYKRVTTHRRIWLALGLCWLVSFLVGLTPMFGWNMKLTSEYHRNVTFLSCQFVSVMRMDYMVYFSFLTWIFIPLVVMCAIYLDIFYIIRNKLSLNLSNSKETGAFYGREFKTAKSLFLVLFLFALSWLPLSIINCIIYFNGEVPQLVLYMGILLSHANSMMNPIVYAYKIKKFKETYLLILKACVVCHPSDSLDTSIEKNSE

[3] = biological target: T3, Adenosine deaminase (Bos taurus) (UniProt P56658); test: Inhibition of bovine spleen adenosine deaminase at 10 uM after 2 mins by spectrophotometry
T3 sequence (whole entry): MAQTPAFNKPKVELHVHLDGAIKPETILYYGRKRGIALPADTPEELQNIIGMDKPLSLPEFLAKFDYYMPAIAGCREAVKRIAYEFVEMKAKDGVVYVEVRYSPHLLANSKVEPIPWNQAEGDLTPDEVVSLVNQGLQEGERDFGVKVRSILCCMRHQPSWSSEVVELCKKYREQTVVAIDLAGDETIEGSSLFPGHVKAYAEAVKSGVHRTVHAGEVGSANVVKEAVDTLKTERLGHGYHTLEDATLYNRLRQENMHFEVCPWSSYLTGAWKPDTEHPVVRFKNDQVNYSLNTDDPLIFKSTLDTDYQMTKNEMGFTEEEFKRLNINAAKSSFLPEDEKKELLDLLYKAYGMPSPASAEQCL
In short: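 Bovine spleen ADA at 0.3 nM with 50 μM adenosine in 50 mM potassium phosphate, pH 7.2, at 30 °C. Inhibitor is tested at 10 μM with final DMSO ≤4%. Deamination is followed as the change in A262 over 2 min, against a substrate-free blank.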

U-87 MG [4] = test: Inhibition of Cl-IB-MECA-mediated human U87MG cell proliferation after 48 hrs by trypan blue exclusion assay; type: functional, cell-based, U-87MG ATCC
In short: (§1)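 U87MG cells in RPMI/10% FBS are arrested in G1 (0.5% FBS, 48 h). They are then treated 48 h with Cl-IB-MECA 100 nM or IB-MECA 12 nM, with or without antagonist at 0.1–10 nM or 0.01–5 nM. Live cells are counted by 0.4% trypan blue exclusion in a haemocytometer and expressed as % of control, mean ± SEM.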

U-87 MG [5] = test: Inhibition of IBMECA-mediated human U87MG cell proliferation after 48 hrs by trypan blue exclusion assay; type: functional, cell-based, U-87MG ATCC; in short: as §1
U-87MG ATCC [6] = test: Antiproliferative activity against human U87MG cell proliferation at 0.1 to 10 nM after 48 hrs by trypan exclusion assay; type: functional, cell-based; in short: as §1
Adenosine receptor A2b = biological target: T4, Adenosine receptor A2b (Homo sapiens, UniProt P29275); test: Antagonist activity human recombinant adenosine A2B receptor expressed in CHO cells assessed as inhibition of NECA-mediated [3H]cAMP accumulation treated 15 mins before NECA challenge measured after 30 mins by liquid scintillation spectrometry; type: functional, cell-based
T4 sequence (P29275 whole entry): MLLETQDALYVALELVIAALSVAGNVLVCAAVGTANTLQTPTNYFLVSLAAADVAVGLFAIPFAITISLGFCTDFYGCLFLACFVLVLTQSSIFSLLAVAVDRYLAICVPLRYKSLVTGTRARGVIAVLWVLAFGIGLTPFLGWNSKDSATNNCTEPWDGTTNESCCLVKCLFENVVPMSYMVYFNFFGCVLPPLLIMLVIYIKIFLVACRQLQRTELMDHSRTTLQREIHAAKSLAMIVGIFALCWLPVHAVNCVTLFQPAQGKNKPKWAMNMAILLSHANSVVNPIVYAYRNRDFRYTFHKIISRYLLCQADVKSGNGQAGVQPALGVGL
In short: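 CHO cells stably expressing hA2B are pre-incubated 15 min at 37 °C in DMEM with ADA 1 U/mL and Ro 20-1724 20 μM. […] Cells are lysed in 0.4 N HCl. cAMP is measured by [3H]cAMP competition with bovine adrenal binding protein (150 min, 0 °C), with filtration and scintillation counting. Mean ± SEM, four experiments in triplicate.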

Adenosine receptor A3 [7] = biological target: T2, Adenosine receptor A3; test: Antagonist activity human recombinant adenosine A3 receptor expressed in CHO cells assessed as blockade of NECA-mediated inhibition of forskolin-stimulated [3H]cAMP production treated 15 mins before NECA challenge measured after 30 mins by liquid scintillation spectrometry; type: functional, cell-based
In short: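 hA3-expressing CHO cells are pre-incubated 15 min at 37 °C with ADA 1 U/mL and Ro 20-1724 20 μM. […] HCl lysates are assayed for cAMP by [3H]cAMP/binding-protein competition with scintillation read-out. IC50 is reported as mean ± SEM of four experiments in triplicate.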

Adenosine receptor A3 [8] = biological target: T2, Adenosine receptor A3; test: Antagonist activity at adenosine A3 receptor in human U87MG cells assessed as inhibition of Cl-IB-MECA-mediated ERK1/2 phosphorylation after 30 mins by ELISA; type: functional, cell-based, U-87MG ATCC
[9] = biological target: T5, Mitogen-activated protein kinase; ERK1/ERK2 (Homo sapiens) (UniProt P27361+P28482); test: Modulation of ERK1/2 phosphorylation in human U87MG cells at 0.25 to 10 nM after 30 mins by ELISA; type: cell-based; conditions: U-87MG ATCC
T5 sequence (P27361 whole entry, looked up): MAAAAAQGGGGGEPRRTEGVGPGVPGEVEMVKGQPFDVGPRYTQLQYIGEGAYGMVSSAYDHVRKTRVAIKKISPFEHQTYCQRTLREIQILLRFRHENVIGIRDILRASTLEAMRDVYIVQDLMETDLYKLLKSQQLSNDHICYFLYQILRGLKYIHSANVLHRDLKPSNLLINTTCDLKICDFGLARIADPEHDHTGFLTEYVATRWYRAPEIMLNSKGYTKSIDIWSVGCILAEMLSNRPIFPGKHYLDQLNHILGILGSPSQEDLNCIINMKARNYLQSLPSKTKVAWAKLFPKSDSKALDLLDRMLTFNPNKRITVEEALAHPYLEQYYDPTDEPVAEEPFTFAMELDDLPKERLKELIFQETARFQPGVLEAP
T5 sequence (P28482 whole entry, looked up): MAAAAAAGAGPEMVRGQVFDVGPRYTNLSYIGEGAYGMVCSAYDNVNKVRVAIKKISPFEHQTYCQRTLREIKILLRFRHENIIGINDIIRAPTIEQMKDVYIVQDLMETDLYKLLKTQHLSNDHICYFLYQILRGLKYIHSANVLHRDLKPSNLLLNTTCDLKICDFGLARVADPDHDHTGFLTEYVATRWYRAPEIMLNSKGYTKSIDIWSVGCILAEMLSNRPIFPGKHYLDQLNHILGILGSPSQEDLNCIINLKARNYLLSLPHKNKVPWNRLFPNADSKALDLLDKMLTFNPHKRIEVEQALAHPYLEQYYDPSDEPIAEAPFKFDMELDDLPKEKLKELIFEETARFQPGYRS

[10] = Octanol-water partition coefficient, log P of the compound; type: physicochemical
Adenosine receptor A1 [11] = biological target: T1, Adenosine receptor A1; test: Inhibition of human adenosine A1 receptor
In short: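 Displacement binding using membranes (30 μg protein) from CHO cells stably expressing human A1 receptor. […] Six compound concentrations were tested, in DMSO ≤2% final. Nonspecific binding was defined with 50 μM RPIA. IC50 was converted to Ki by Cheng-Prusoff; at least three determinations.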

U-87MG ATCC [12] = test: Antiproliferative activity against human U87MG cell proliferation at 0.01 to 5 nM after 48 hrs by trypan exclusion assay; type: functional, cell-based; in short: as §1
[13] = biological target: T5, Mitogen-activated protein kinase; ERK1/ERK2 (Homo sapiens); test: Modulation of ERK1/2 phosphorylation in human U87MG cells at 0.05 to 1 nM after 30 mins by ELISA; type: cell-based; conditions: U-87MG ATCC
[14] = biological target: T6, Adenosine receptor A3 (Homo sapiens) (UniProt P0DMS8); test: Induction of adenosine A3 receptor-mediated ERK1/2 phosphorylation in human U87MG cells at 100 nM by ELISA; type: cell-based; conditions: U-87MG ATCC, TDE = time-dependent effect
T6 sequence (whole entry): T2 sequence (P0DMS8 whole entry)
In short: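 Time course in U87MG cells given 100 nM Cl-IB-MECA for 5–120 min. Phospho-ERK1/2 is read by colorimetric cell-based ELISA after fixation, with crystal violet cell-number correction. Results are % of control cells, mean ± SEM, Student t test.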

Structure (SMILES) | pKi (Adenosine receptor A1 [1]) | pKi (Adenosine receptor A2a) | pKi (Adenosine receptor A3 [2]) | inhibition [3] | further results
Cn1cc2c(NC(=O)c3ccccc3)nc(-c3ccccc3)nc2n1 | 6.48 | 6.14 | 9.22 | inactive | pIC50 (U-87 MG [4]): 9.77; pIC50 (U-87 MG [5]): 9.39; Activity (U-87MG ATCC [6]): inactive; pIC50 (Adenosine receptor A2b): 7.30; pIC50 (Adenosine receptor A3 [7]): 8.72; pIC50 (Adenosine receptor A3 [8]): 9.13; Activity [9]: inactive; logP [10]: 3.8
Cn1cc2c(N)nc(-c3ccccc3)nc2n1 | 6.23 | < 5.00 | 6.04 | inactive | –
O=C(Nc1nc(-c2ccccc2)nc2nn(CCc3ccccc3)cc12)c1ccccc1 | 7.57 | 6.64 | 7.36 | – | –
COc1ccc(NC(=O)Nc2nc(-c3ccccc3)nc3nn(C)cc23)cc1 | < 5.00 | < 5.00 | 6.45 | inactive | –
Cn1cc2c(NC(=O)c3cccc(Cl)c3)nc(-c3ccccc3)nc2n1 | 5.97 | 6.05 | 8.23 | inactive | –
COc1ccc(C(=O)Nc2nc(-c3ccccc3)nc3nn(CCc4ccccc4)cc23)cc1 | 5.62 | 5.94 | 7.34 | – | –
COc1ccc(NC(=O)Nc2nc(-c3ccccc3)nc3nn(CCc4ccccc4)cc23)cc1 | < 5.00 | < 5.00 | < 6.00 | – | –
O=C(Nc1ccccc1)Nc1nc(-c2ccccc2)nc2nn(Cc3ccccc3)cc12 | 6.54 | < 5.00 | 8.54 | inactive | pIC50 (Adenosine receptor A2b): 5.88; pIC50 (Adenosine receptor A3 [7]): 8.24
O=C(Nc1cccc(Cl)c1)Nc1nc(-c2ccccc2)nc2nn(Cc3ccccc3)cc12 | < 5.00 | < 5.00 | 6.92 | – | –
O=C(Nc1cccc(Cl)c1)Nc1nc(-c2ccccc2)nc2nn(CCc3ccccc3)cc12 | < 5.00 | < 5.00 | < 6.00 | – | –
O=C(Nc1ncnc2nn(Cc3ccccc3)cc12)c1cccc(Cl)c1 | < 5.00 | 5.31 | < 6.00 | – | –
O=C(Nc1ccccc1)Nc1nc(-c2ccccc2)nc2nn(CCc3ccccc3)cc12 | 5.77 | 7.02 | 7.44 | – | –
Nc1nc(-c2ccccc2)nc2nn(CCc3ccccc3)cc12 | 5.60 | 6.00 | 6.30 | inactive | –
COc1ccc(NC(=O)Nc2nc(-c3ccccc3)nc3nn(Cc4ccccc4)cc23)cc1 | < 5.00 | < 5.00 | 8.54 | inactive | pIC50 (Adenosine receptor A2b): 5.83; pIC50 (Adenosine receptor A3 [7]): 8.09
Cc1cn2c(NC(=O)c3ccccc3)nc(-c3ccccc3)nc2n1 | – | – | – | – | pKi (Adenosine receptor A1 [11]): 6.46
COc1ccc(C(=O)Nc2nc(-c3ccccc3)nc3nn(C)cc23)cc1 | 5.98 | 5.50 | 9.74 | inactive | pIC50 (U-87 MG [4]): 10.04; pIC50 (U-87 MG [5]): 10.24; Activity (U-87MG ATCC [12]): inactive; pIC50 (Adenosine receptor A2b): 7.27; pIC50 (Adenosine receptor A3 [7]): 8.62; pIC50 (Adenosine receptor A3 [8]): 10.21; Activity [13]: inactive; logP [10]: 4
CNC(=O)OC[C@H]1O[C@@H](n2cnc3c(NCc4cccc(I)c4)nc(Cl)nc32)[C@H](O)[C@@H]1O | 6.92 | – | – | – | Activity [14]: tde
Nc1nc(-c2ccccc2)nc2nn(Cc3ccccc3)cc12 | 6.51 | 6.92 | 7.03 | inactive | –
O=C(Nc1nc(-c2ccccc2)nc2nn(Cc3ccccc3)cc12)c1cccc(Cl)c1 | < 5.00 | < 5.00 | 8.43 | inactive | pIC50 (Adenosine receptor A2b): 5.88; pIC50 (Adenosine receptor A3 [7]): 8.12
COc1ccc(C(=O)Nc2nc(-c3ccccc3)nc3nn(Cc4ccccc4)cc23)cc1 | < 5.00 | < 5.00 | 7.66 | – | –
O=C(Nc1ncnc2nn(Cc3ccccc3)cc12)c1ccccc1 | < 5.00 | < 5.00 | < 6.00 | – | –
Cn1cc2c(NC(=O)Nc3cccc(Cl)c3)nc(-c3ccccc3)nc2n1 | 6.04 | < 5.00 | 7.54 | inactive | –
O=C(Nc1nc(-c2ccccc2)nc2nn(Cc3ccccc3)cc12)c1ccccc1 | 7.28 | 6.74 | 8.52 | inactive | pIC50 (Adenosine receptor A2b): 6.57; pIC50 (Adenosine receptor A3 [7]): 7.28
COc1ccc(C(=O)Nc2ncnc3nn(Cc4ccccc4)cc23)cc1 | < 5.00 | < 5.00 | < 6.00 | – | –
Cn1cc2c(NC(=O)Nc3ccccc3)nc(-c3ccccc3)nc2n1 | < 5.00 | < 5.00 | 7.68 | inactive | –
O=C(Nc1nc(-c2ccccc2)nc2nn(CCc3ccccc3)cc12)c1cccc(Cl)c1 | 5.98 | 6.50 | 7.65 | – | –
